Compound activity (PubChem BioAssay)
An excerpt weighted towards active compounds, which were near 0.99% of everything screened.
ABCB1 inh = ABCB1 efflux pump inhibitors, primary screen, cell-based, multiplex, flow cytometry, ABCG2 counter-screen | ATP-dependent translocase ABCB1 (Homo sapiens), P08183 | CCRF-Adr cells, JC-1 efflux | inhibition, % at 6.6 µM | 190,000 tested, 0.067% active | AID 1326, 2008; in the data active = inhibition above about 40%;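 note: 0% = vehicle and 100% = reference inhibitor; higher value means more JC-1 retained so stronger ABCB1 efflux block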
Tn7 DDE FP = inhibitors of Tn7 peptide binding to fibrin DD(E), primary screen, biochemical, fluorescence polarization, human fibrin, Tn7 probe | inhibition, % at 8.3 µM | FP displacement of FITC-Tn7 peptide from fibrin DD(E); 0% = median of compound wells per plate | 370,000 tested, 0.13% active;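 active = inhibition above the mean of compounds falling within the control limits plus 3 SD of them, cut at about 14% in these data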;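 note: 0% = plate median of compound wells and 100% = 10 µM Aha-Tn7 peptide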
Target sequence (P02675 whole entry, looked up): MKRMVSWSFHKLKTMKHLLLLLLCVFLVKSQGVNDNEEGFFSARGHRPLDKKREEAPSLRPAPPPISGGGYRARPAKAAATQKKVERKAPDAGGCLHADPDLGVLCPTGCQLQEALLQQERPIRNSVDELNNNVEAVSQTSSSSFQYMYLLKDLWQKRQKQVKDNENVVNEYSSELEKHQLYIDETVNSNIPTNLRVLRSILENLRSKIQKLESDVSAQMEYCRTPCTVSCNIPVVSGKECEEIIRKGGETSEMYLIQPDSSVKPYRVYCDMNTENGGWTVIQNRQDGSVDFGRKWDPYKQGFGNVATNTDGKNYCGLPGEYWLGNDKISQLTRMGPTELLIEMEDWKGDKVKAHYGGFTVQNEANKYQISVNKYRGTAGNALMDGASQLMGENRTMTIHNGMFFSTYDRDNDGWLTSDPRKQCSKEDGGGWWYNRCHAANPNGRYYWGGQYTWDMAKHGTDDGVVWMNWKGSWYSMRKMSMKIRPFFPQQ
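Assay system: human fibrin DD(E) protein / Input: 2 µM fibrin DD(E) / Benchmarks: high control of 10 µM Aha-Tn7 peptide / Measured by: fluorescence polarization of the labelled Tn7 tracer / Medium: Tris buffer with calcium and detergent, pH 7.8 / Timing: 10 min compound pre-incubation, 3 h probe incubation at room temperature / Repeats: one replicate per compound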
Insulin prom up = insulin promoter activators in MIN6 cells, imaging, high-content screening, mouse beta cells; MIN6 insulin promoter-GFP reporter; active compounds read high; z-score at 5 µM; 190,000 tested, 0.3% active;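 active = z-score above 3 at 5 µM with at least 500 cells counted in the well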
DDE Tn6 FP inh = inhibitors of Tn6 peptide binding to fibrin DD(E), primary screen, biochemical, fluorescence polarization, human fibrin, Tn6 probe; Fibrin DD(E) TRITC-Tn6 fluorescence polarization displacement; AID 720509, 2013; inhibition, % at 8.3 µM; 370,000 tested, 0.21% active;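 active = inhibition above a per-campaign cutoff: mean of compounds within control limits plus 3 SD, cut at about 15% in these data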;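 note: 0% = median of all compound wells on the plate and 100% = blocking peptide control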
ABCG2 inh = ABCG2 efflux pump inhibitors, primary screen, multiplex with ABCB1, IgMXP3 cells, flow cytometry | Broad substrate specificity ATP-binding cassette transporter ABCG2 (Homo sapiens), Q9UNQ0 | JC-1 efflux | inhibition, % at 6.6 µM | 190,000 tested, 0.1% active | AID 1325, 2008;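 active = inhibition above 80%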;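 note: 0% = DMSO and 100% = nicardipine control wells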
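Test system: IgMXP3 cells (ABCG2) mixed with DDAO far-red-labelled CCRF-Adr cells (ABCB1). Reagent: JC-1 transporter substrate. Compound dosing: single test compound dose, 6.6 µM final. Times: 10 min compound exposure, 25 °C. Detection: flow cytometry of retained JC-1 fluorescence. Read-out basis: efflux inhibition in percent versus controls. Controls: nicardipine and DMSO wells.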
GRK2 aptamer HTS = compounds blocking aptamer binding on GRK2 – biochemical, human GRK2, bead flow cytometry, HTS, primary screen; Beta-adrenergic receptor kinase 1 (Homo sapiens), P25098; FAM-aptamer displacement from GRK2; inhibition of aptamer binding, % at 10 µM; 330,000 tested, 0.59% active; AID 488847, 2010;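 active = inhibition of aptamer binding above 40%, roughly 3 SD of noise, on plates passing a quality check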;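 note: median bead fluorescence of bound FAM aptamer so fluorescent compounds give negative values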
GRK2 CP1 = GRK2 aptamer-displacing inhibitors, retest, confirmation, biochemical, cherry pick 1, bead flow cytometry | shares compounds with GRK2 aptamer HTS | bead-bound GRK2, FAM-aptamer displacement | AID 504451, 2011 | 2,000 tested, 4% active | aptamer displacement, % at 10 µM;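 active = aptamer displacement above 40%, near three times the noise of non-fluorescent compounds, on plates passing quality checks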;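 note: negative values mostly reflect intrinsic compound fluorescence rather than true enhancement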
Aptamer quench = counter-screen for GRK2 aptamer inhibitors: fluorescent aptamer quenchers | 110 tested, under 10 active | Fluorescent RNA aptamer beads, quenching, flow cytometry; active compounds read high | fluorescence change (kMESF span), kMESF (no concentration beside the values) | shares compounds with GRK2 aptamer HTS;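 active = compounds whose bead fluorescence drops by more than 37 kMESF across the dose range, marking them as dye quenchers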
FAM quench CP1 = counter-screen for GRK2 aptamer inhibitors: fluorescent aptamer quenchers; AID 504580; Carboxyfluorescein RNA aptamer on beads, flow cytometry quenching; active compounds read low; shares compounds with GRK2 aptamer HTS; 2,000 tested, under 10 active; fluorescence response (% of DMSO), % at 10 µM;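 active = compounds that quench the bead-bound fluorescent RNA probe, cutting fluorescence to under half of the solvent control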;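 note: counterscreen run without GRK2 so only probe quenching by compound is measured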
GRK2 confirm 2 = GRK2 aptamer-displacing inhibitors, hit retest, confirmation, biochemical, cherry pick 2, bead flow cytometry; shares compounds with GRK2 aptamer HTS; bead-bound GRK2, FAM-aptamer displacement; inhibition of aptamer binding, % at 10 µM; 360 tested, under 10 active; AID 504782, 2011;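 active = inhibition of aptamer binding above 40%, about triple the noise seen with nonglowing compounds, on plates passing quality control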;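 note: negative values mostly come from compounds that fluoresce themselves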
FAM quench CP2 = aptamer fluorescence quenching in GRK2 counter-screen; 360 tested, under 10 active; carboxyfluorescein RNA aptamer beads, flow cytometry quenching; active compounds read low; fluorescence response vs DMSO, % at 10 µM; shares compounds with GRK2 aptamer HTS; AID 588494;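 active = response vs DMSO under 50%, meaning signal dropped by over half, treated as fluorescence quencher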;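 note: labelled aptamer on streptavidin beads without GRK2 as a quench counter-screen; 100% = bead fluorescence of DMSO wells and lower means quenching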
Numbers without * were called inactive; . = not tested or not shown.

SMILES	ABCB1 inh	Tn7 DDE FP	Insulin prom up	DDE Tn6 FP inh	ABCG2 inh	GRK2 aptamer HTS	GRK2 CP1	FAM quench CP1	others
COc1ccc(CN2C(=O)CCCC2(C)c2nnnn2-c2c(C)cccc2C)cc1OC (centres undefined)	.	-6	.	-6	.	.	.	.
COc1ccccc1Oc1c(C)oc2c(CN3CCOCC3)c(O)ccc2c1=O	.	-5	-0.06	6	.	58*	3	99
COc1ccc(CN(C)C(=O)c2ccc(NC(=O)CC3SC(N4CCCC4)=NC3=O)cc2)c(OC)c1 (centres undefined)	.	5	.	9	.	54*	0	96
COc1ccc(C(=O)Nc2ccc(Nc3ccccc3)cc2)cc1[N+](=O)[O-]	.	-7	.	-5	.	1	.	.
O=[N+]([O-])c1cccc(CP(=O)(c2ccccc2)c2ccccc2)c1	.	3	.	-5	.	1	.	.
O=C(OCC#CCSc1nnc(-c2cccc3ccccc23)o1)c1ccncc1	.	5	.	4	.	.	.	.
CCOC(=O)c1cccc(NC(=O)CNC(=O)C2CCCCC2)c1	0	3	1.6	1	0	54*	-1	97
CCOc1ccc(NC(=O)c2ccc(N3CC4CC(C3)c3cccc(=O)n3C4)c(N)c2)cc1 (centres undefined)	.	-2	.	8	.	93*	0	100
CS(=O)(=O)N(CC(=O)Nc1ccccc1-c1ccccc1)c1ccccc1	1	1	0.16	0	3	1	.	.
CCNc1nc(NCC)n2c(SCC(=O)Nc3ccccc3OC(F)F)nnc2n1	.	-2	.	-2	.	22	.	.	GRK2 confirm 2=-2;FAM quench CP2=101
Cc1ccc(-n2ncc3c(SCC(=O)NNC(=O)C(C)C)ncnc32)cc1	.	-1	.	2	.	97*	-1	100
C=CCN(CC=C)C(=O)c1ccc2nc(Cc3ccc(OC)c(OC)c3)oc2c1	.	-8	.	1	.	41*	2	100
CCOC(=O)[C@H](Cc1ccccc1)NC(=O)[C@H]1C[C@@]2(N3CCCCC3)c3ccccc3N(C(=O)OC(C)(C)C)[C@H]2N1C(=O)OC(C)(C)C	.	-3	.	11	.	.	.	.
COc1ccc(OC)c2nc(-c3ccc4c(c3)OCO4)ccc12	.	2	.	0	.	42*	.	.	GRK2 confirm 2=3;FAM quench CP2=101
O=S(=O)(NC1CC(NS(=O)(=O)OCC(Cl)(Cl)Cl)C2CCCCC12)OCC(Cl)(Cl)Cl (centres undefined)	.	.	.	.	.	74*	-3	100
CCOc1ccccc1N(C(=O)Cn1nnnc1-c1ccc(C)o1)C(CC)C(=O)NC(C)(C)C (centres undefined)	8	7	.	4	13	97*	-1	102
CN(C)CCCn1c(SCc2c(Cl)cccc2Cl)nnc1-c1ccncc1	.	-3	.	-4	.	44*	.	.	GRK2 confirm 2=2;FAM quench CP2=99
